This is an account of results in ChEMBL document CHEMBL4706642, “Discovery of a Potent Dual Inhibitor of Acetylcholinesterase and Butyrylcholinesterase with Antioxidant Activity that Alleviates Alzheimer-like Pathology in Old APP/PS1 Mice” (J Med Chem, 2021).

Each structure is given as a SMILES string. The source made the active and inactive calls.

Series [1] in a line: Selectivity index, ratio of IC50 for human serum BChE using butyrylthiocholineiodide as substrate to IC50 for recombinant human AChE using acetylthiocholine iodide as substrate. The gist of the method:
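Ellman spectrophotometric assay in 0.1 M phosphate buffer, pH 8.0, with 340 μM DTNB. Enzyme was 0.02 U/mL human recombinant AChE or human serum BChE. […] Then 550 μM ATCh or BTCh was added, and A412 was followed for 210 s. Non-enzymatic hydrolysis was corrected. IC50 came from a % inhibition vs log[I] regression. Selectivity = IC50 hBChE/IC50 hAChE. Mean ± SEM of ≥2 experiments, each in duplicate/triplicate.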

Series [2] in a line: Antioxidant activity assessed as DPPH radical scavenging activity incubated for 30 mins under dark condition by UV-Vis spectrophotometric analysis. Format: functional. For orientation: DPPH is a stable violet radical that fades when it is reduced.
A short description of series [3]: Drug distribution in wild type C57BL6 mouse kidney at 2 mg/kg, ip thrice a week for 2 weeks observed after 4 hrs post last dose by HPLC/MS/MS analysis. The note with it: in vivo, 336 h. The format is ADME, organism-based.
A short description of series [4]: Drug concentration in wild type C57BL6 mouse brain at 2 mg/kg, ip thrice a week for 2 weeks observed after 4 hrs post last dose by HPLC/MS/MS analysis. The conditions noted are these: brain.
The subject of series [5] is Mus musculus. The series can be described thus: Cognitive enhancing effect in 6 months young APP/PS1 double mutant-transgenic mouse model assessed as increase in preference index for object at 2 mg/kg, ip administered thrice a week for 4 weeks by novel object recognition test. Format: functional, organism-based. The gist of the method:
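Male APP/PS1 mice received 2 mg/kg i.p. in saline (or vehicle), three times per week for 4 weeks. Preference index = time exploring the relocated or novel object divided by total time exploring both objects. Mean ± SEM, n = 7 per group; one-way ANOVA with Bonferroni post hoc.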

Series [6] deals with Mus musculus. The series can be described thus: Memory enhancement effect in 11 months old APP/PS1 double mutant-transgenic mouse model assessed as number of trials required to reach criterion at 2 mg/kg, ip administered thrice a week for 4 weeks measured on trail day 1 by memory flexibility text. The format is functional. The gist of the method: (§1)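 Memory flexibility test in male APP/PS1 mice treated i.p. with 2 mg/kg in saline (or vehicle), three times weekly for 4 weeks. The number of trials to reach criterion was counted on each testing day over 4 days. Mean ± SEM, n = 7 per group; one-way ANOVA with Bonferroni post hoc.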

Series [7] concerns Mus musculus. In words: Memory enhancement effect in 11 months old APP/PS1 double mutant-transgenic mouse model assessed as number of trials required to reach criterion at 2 mg/kg, ip administered thrice a week for 4 weeks measured after 4 days by memory flexibility text. The format is functional. In outline: as §1
Series [8] concerns Mus musculus. The series can be described thus: Antialzheimer activity in 6 months young APP/PS1 double mutant-transgenic mouse model assessed as amyloid beta40 levels in hippocampus at 2 mg/kg, ip administered thrice a week for 4 weeks by ELISA. Format: functional, organism-based. The gist of the method:
(§2)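 Male APP/PS1 mice received 2 mg/kg i.p. in saline (or vehicle), three times weekly for 4 weeks. After the behavioral tests, hippocampus was collected and Aβ40 and Aβ42 were measured with a specific ELISA kit. Mean ± SEM, n = 7 mice per group; one-way ANOVA with Bonferroni post hoc.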
(In general: An ELISA detects its analyte on a solid surface through an enzyme-linked reagent.)

The test system of series [9] is Mus musculus. The series can be described thus: Antialzheimer activity in 11 months old APP/PS1 double mutant-transgenic mouse model assessed as postsynaptic potential in CA3 region of hippocampus at 2 mg/kg, ip administered thrice a week for 4 weeks followed by stimulation with 1 to 10 uA EPSP by fluorescence microscopy based electrophysiology method (reference value: 0.293 +/- 0.105 mV/ms). The format is functional. In outline: (§3)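 Hippocampal slices from male APP/PS1 mice given 2 mg/kg i.p. in saline (or saline alone), three times per week for 4 weeks. Input–output curves were built from evoked fEPSP slopes and fiber volley amplitudes, with values taken at the maximum current intensity. Mean ± SEM of 9 slices from 3 mice per group; two-way ANOVA with Bonferroni post hoc.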

For series [10], the system named is Mus musculus. The series can be described thus: Antialzheimer activity in 11 months old APP/PS1 double mutant-transgenic mouse model assessed as fiber volley amplitude in CA3 region of hippocampus at 2 mg/kg, ip administered thrice a week for 4 weeks followed by stimulation with 1 to 10 uA EPSP by fluorescence microscopy based electrophysiology method (reference value: 0.826 +/- 0.169 mV/ms). Format: functional. In outline: as §3

Series [11] deals with Mus musculus. In words: Neuroprotective activity in 6 months young APP/PS1 double mutant-transgenic mouse model assessed as decrease in 4-hydroxy-2-nonenal levels in hippocampus at 2 mg/kg, ip administered thrice a week for 4 weeks by Hoechst staining based immunofluorescence analysis. The format is functional, organism-based. The gist of the method:
(§4)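 Hippocampal 4-hydroxy-2-nonenal was assessed by immunofluorescence with Hoechst counterstain in male APP/PS1 mice given 2 mg/kg i.p. in saline (or vehicle), three times weekly for 4 weeks. Mean ± SEM, n = 4 mice per group; one-way ANOVA with Bonferroni post hoc.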

Series [12] deals with Mus musculus. In words: Neuroprotective activity in 11 months old APP/PS1 double mutant-transgenic mouse model assessed as decrease in 4-hydroxy-2-nonenal levels in hippocampus at 2 mg/kg, ip administered thrice a week for 4 weeks by Hoechst staining based immunofluorescence analysis. The format is functional, organism-based. The gist of the method: as §4
Series [13] has as its system Mus musculus. The series can be described thus: Antiinflammatory activity in 11 months old APP/PS1 double mutant-transgenic mouse model assessed as reduction in GFAP level in hippocampus at 2 mg/kg, ip administered thrice a week for 4 weeks by Hoechst staining based immunofluorescence analysis. The format is functional, organism-based. The gist of the method: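 Hippocampal GFAP immunofluorescence with Hoechst nuclear counterstain in male APP/PS1 mice after 2 mg/kg i.p. in saline (or vehicle), three times per week for 4 weeks. Mean ± SEM, n = 4 mice per group; one-way ANOVA with Bonferroni post hoc.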

Series [14] concerns Mus musculus. In words: Cognitive enhancing effect in 6 months young APP/PS1 double mutant-transgenic mouse model assessed as effect on time spent on moving along the field at 2 mg/kg, ip administered thrice a week for 4 weeks by LOF test. Format: functional, organism-based. The gist of the method:
(§5)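 Open-field locomotor test in male APP/PS1 mice after 2 mg/kg i.p. in saline (or vehicle), three times per week for 4 weeks. Read-outs were time spent moving and number of crossings of the central area of a transparent cage. Mean ± SEM, n = 7 per group; one-way ANOVA with Bonferroni post hoc.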

The test system of series [15] is Mus musculus. The series can be described thus: Cognitive enhancing effect in 6 months young APP/PS1 double mutant-transgenic mouse model assessed as effect on number of times animal crossing central area in transparent cage at 2 mg/kg, ip administered thrice a week for 4 weeks by LOF test. The format is functional, organism-based. In outline: as §5
Series [16] relates to Mus musculus. The series can be described thus: Cognitive enhancing effect in 11 months old APP/PS1 double mutant-transgenic mouse model assessed as effect on number of times animal crossing central area in transparent cage at 2 mg/kg, ip administered thrice a week for 4 weeks by LOF test. The format is functional, organism-based. In outline:
as §5

Series [17] addresses Acetylcholinesterase (Homo sapiens, UniProt P22303). The series can be described thus: Inhibition of recombinant human AChE using acetylthiocholineiodide as substrate preincubated for 20 mins followed by substrate addition by Ellman's method relative to parent compound. Background: Ellman's reagent forms a yellow product with free thiols.
Series [18] concerns Mus musculus. In words: Antialzheimer activity in 11 months old APP/PS1 double mutant-transgenic mouse model assessed as amyloid beta40 levels in hippocampus at 2 mg/kg, ip administered thrice a week for 4 weeks by ELISA (reference value: 8.65 +/- 0.44 pg/ml). The format is functional. In outline:
as §2

In series [19] the test system is Mus musculus. In words: Antialzheimer activity in 11 months old APP/PS1 double mutant-transgenic mouse model assessed as ratio of amyloid beta42 to amyloid beta40 levels in hippocampus at 2 mg/kg, ip administered thrice a week for 4 weeks by ELISA (reference value: 7.99 +/- 0.60). Format: functional.

In general, IC50 refers to the concentration needed to halve the response being measured.

Acetylcholinesterase, sequence (P22303 whole entry): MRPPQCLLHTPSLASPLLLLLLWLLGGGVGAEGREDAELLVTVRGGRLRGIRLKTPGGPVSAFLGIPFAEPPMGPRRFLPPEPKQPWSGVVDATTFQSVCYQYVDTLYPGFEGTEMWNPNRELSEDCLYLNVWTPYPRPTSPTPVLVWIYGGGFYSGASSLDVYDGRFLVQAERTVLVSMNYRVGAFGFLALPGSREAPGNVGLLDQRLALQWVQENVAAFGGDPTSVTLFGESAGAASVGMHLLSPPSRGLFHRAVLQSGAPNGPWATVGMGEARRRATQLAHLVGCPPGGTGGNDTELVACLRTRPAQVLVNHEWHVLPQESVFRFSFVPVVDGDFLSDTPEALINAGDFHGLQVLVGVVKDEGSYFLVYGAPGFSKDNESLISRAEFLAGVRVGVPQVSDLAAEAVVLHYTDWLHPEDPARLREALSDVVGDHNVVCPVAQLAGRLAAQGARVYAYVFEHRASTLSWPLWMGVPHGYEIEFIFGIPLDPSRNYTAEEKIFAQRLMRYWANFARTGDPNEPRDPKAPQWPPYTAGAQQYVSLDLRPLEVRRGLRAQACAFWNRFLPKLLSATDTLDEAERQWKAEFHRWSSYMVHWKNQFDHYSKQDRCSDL

For `COc1cc(CNC(=O)CCCCCCNc2c3c(nc4cc(Cl)ccc24)CC2C=C(C)CC3C2)ccc1O` (stereo not given), the Ratio IC50 in [1] came out at 39.7. In addition, in [2], the IC50 came to 55.4 µM. Also, in series [3], the Drug uptake result is “Active”. The same molecule gave a concentration at 336 h in series [4] of 1580 ng/g. Also, the outcome in series [5], in series [8], in series [11], in series [14], in [15] and in series [16] was inactive. The Activity in series [6] was 14; in series [7] it was 13; in series [9], 0.545 mV/ms; in series [10], 0.808 mV. The outcome in series [12] and in series [13] was Active.

With `COc1cc(CNC(=O)Cc2cn(CCCCC3=CC4Cc5nc6cc(Cl)ccc6c(N)c5C(C3)C4)nn2)ccc1O` (stereo not given), in [1], the Ratio IC50 came to 6.9. The IC50 in series [2] is 92 µM. For the same molecule, the fold change (FC) in series [17] was determined as 25. The Drug uptake result in series [3] is given as “Active”. For the same molecule, the concentration at 336 h in series [4] was determined as 18900 ng/g. Further, the result in series [5], in [8], in series [11], in [14], in [15] and in [16] was inactive. The Activity in [6] was 13; in series [7] it was 7; in [18], 18.4 pg/mL; in series [9] it was 0.652 mV/ms; in [10], 1.039 mV. In addition, the Ratio in series [19] is recorded as 3.42. Also, the outcome in [12] and in series [13] was Active.
